Assay results collected from several papers.
pIC50: −log10 of the molar value.
Read-out: enzyme activity
Action: inhibitor
CDK6 with cyclin D3: Cyclin-dependent kinase 6, with cyclin D3 (CDK6, Homo sapiens, UniProt Q00534)
CA2: Carbonic anhydrase 2 (CA2, Bos taurus, UniProt P00921)
DNA-3-methyladenine glycosylase: DNA-3-methyladenine glycosylase (Homo sapiens, UniProt P29372)
YCK2: Serine/threonine protein kinase YCK2 (YCK2, Candida albicans, UniProt A0A1D8PKB4)
EGFR: Epidermal growth factor receptor (EGFR, Homo sapiens, UniProt P00533)
MTOR: Serine/threonine-protein kinase mTOR (MTOR, Homo sapiens, UniProt P42345)

target	method	pIC50	SMILES
CDK6 with cyclin D3	radiometric	7.21	CNS(=O)(=O)c1ccc(Nc2ncc3cc(Cl)c(=O)n(C4CCCC4)c3n2)c(C)c1
CA2	absorbance	7.10	COc1cc(-c2[nH]c(=S)nc3nc(Nc4ccc(S(N)(=O)=O)cc4)sc23)ccc1O
CDK6 with cyclin D3	radiometric	5.45	CNS(=O)(=O)c1ccc(Nc2ncc(C(F)(F)F)c(N3CCC[C@](C)(O)C3)n2)c(C)c1
CDK6 with cyclin D3	ADP detection	6.22	O=C1C(=O)N(CCn2ncc3c(=O)[nH]cnc32)c2ccc(Cl)cc21
CDK6 with cyclin D3	radiometric	5.06	CNS(=O)(=O)c1ccc(Nc2ncc(C(F)(F)F)c([C@H]3CC[C@@](C)(O)CC3)n2)c(C)c1
DNA-3-methyladenine glycosylase		< 4.00	Clc1ccc(Nc2ccncc2)cc1Cl
Serine/threonine-protein kinase B-raf (BRAF, Homo sapiens, UniProt P15056, V600E)		4.76	NS(=O)(=O)c1ccc(-n2nc(C(=O)NN=Cc3ccccc3O)cc2-c2ccccc2)cc1
YCK2	ADP detection	6.28	c1ccc(-c2n[nH]cc2-c2ccncc2)nc1
EGFR		6.19	CCNC(c1ccccc1)c1c(N)[nH]c(=O)[nH]c1=O (stereo not drawn)
MTOR		6.84	Cc1cc2c(cc1C)N[C@H](c1ccccc1)[C@@H](O)C(=O)N2
YCK2	ADP detection	5.80	c1ccc(-c2n[nH]cc2-c2ccncn2)nc1
EGFR	ELISA	5.87	CCCCCCCCCCCC[N+]1(C)CCOCC1
MTOR	FRET	7.40 to 7.55	COc1ccc(-c2ccc3c(N4CCOC[C@@H]4C)nc(N4CCOC[C@@H]4C)nc3n2)cc1COCCOCCOCCOCCONC(=O)c1ccc(F)c(F)c1Nc1ccc(I)cc1F
CA2	absorbance	4.16	O=C1C[C@@H](c2ccc(O)cc2)Oc2cc(O)cc(O)c21
YCK2	ADP detection	5.31	c1ccc(-c2[nH]ccc2-c2ccnc3ccccc23)nc1
EGFR		5.34	CNC(c1ccccc1)c1c(N)[nH]c(=O)[nH]c1=O (stereo not drawn)
Neutrophil elastase (ELANE, Homo sapiens, UniProt P08246)	absorbance	< 4.00	N=C(N)c1ccc(OCCCCCOc2ccc(C(=N)N)cc2)cc1
Ferroptosis suppressor protein 1 (AIFM2, Homo sapiens, UniProt Q9BRQ8)	absorbance	7.47	COc1ccc(N2CCN(Cc3cn4c(-c5ccc(Br)cc5)nnc4s3)CC2)cc1
EGFR		6.88	CC(=O)c1nc2ccccc2n1Cc1cn([C@@H]2OC[C@@H](O)[C@H](O)[C@H]2O)nn1
EGFR		6.01	CCCCNC(c1ccccc1)c1c(N)[nH]c(=O)[nH]c1=O (stereo not drawn)
DNA-3-methyladenine glycosylase		< 4.00	Nc1cnccc1Nc1ccc(Cl)c(Cl)c1
MTOR	FRET	6.48	C[C@H]1COCCN1c1nc(N2CCOC[C@@H]2C)c2ccc(-c3cccc(C(=O)NCCOCCOCCOCCONC(=O)c4ccc(F)c(F)c4Nc4ccc(I)cc4F)c3)nc2n1
EGFR		7.12	O=C(/C=C/c1ccc(F)cc1)c1nc2ccccc2n1Cc1cn([C@@H]2OC[C@@H](O)[C@H](O)[C@H]2O)nn1
YCK2	ADP detection	6.26	Cn1cc(-c2ccnc3ccccc23)c(-c2ccccn2)n1
